Reference: ChEMBL document CHEMBL4229369, “Design, synthesis and antitubercular evaluation of benzothiazinones containing a piperidine moiety” (Eur J Med Chem, 2018)
≈ marks a conversion by molar mass, not a printed value.

Key:
[1] = test system: Mycobacterium tuberculosis; assay: Antitubercular activity against Mycobacterium tuberculosis H37Rv ATCC27395 after 7 days by Alamar blue assay; format: functional; conditions: 168 h
Outline: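 Inoculum grown to late log phase in Middlebrook 7H9 with 0.2% glycerol, 0.05% Tween 80 and 10% ADC, then washed in PBS, filtered through 8 µm to remove clumps and frozen at -80 °C. Twofold compound dilutions in 7H9-ADC-TG with 2 × 10⁵ CFU per well, 37 °C. Alamar blue and Tween 80 added on day 7, read after 16-24 h (ex 530/em 590 nm). MIC is the lowest concentration giving ≥90% fluorescence reduction versus bacterium-only controls.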

[2] = Half life in ICR mouse at 50 mg/kg, po administered as single dose by HPLC analysis; format: ADME, organism-based; conditions: in vivo
Outline: (§1)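 SPF female ICR mice (20-25 g), fasted overnight, 3 per group; single oral dose 50 mg/kg as suspension in 0.5% CMC. Jugular vein blood at 0.25, 0.5, 1, 2, 4, 6, 8 and 24 h; serum stored at −20 °C, protein removed with acetonitrile, supernatant dried, redissolved in acetonitrile and analysed by HPLC. Parameters derived directly from the experimental data.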

[3] = Cmax in ICR mouse at 50 mg/kg, po administered as single dose by HPLC analysis; format: ADME, organism-based; set-up: dose 50 mg/kg, route oral; conditions: in vivo; outline: as §1
[4] = Tmax in ICR mouse at 50 mg/kg, po administered as single dose by HPLC analysis; format: ADME, organism-based; conditions: in vivo; outline: as §1
[5] = AUC (0 to infinity) in ICR mouse at 50 mg/kg, po administered as single dose by HPLC analysis; format: ADME, organism-based; set-up: dose 50 mg/kg, route oral, time infinity; conditions: in vivo; outline: as §1
[6] = MRT in ICR mouse at 50 mg/kg, po administered as single dose by HPLC analysis; format: ADME, organism-based; conditions: in vivo; outline: as §1

SMILES	MIC90 [1] [µg/mL]	other results
O=c1nc(N2CCC(CN3CCC(C(F)(F)F)CC3)CC2)sc2c([N+](=O)[O-])cc(C(F)(F)F)cc12	< 0.016	half-life [2]: 198 min; Cmax [3]: 1160 ng/mL; Tmax [4]: 15 min; AUC(0-inf) [5]: 2490 ng·h/mL; MRT [6]: 4.26 h
CO[C@H]1/C=C/O[C@@]2(C)Oc3c(C)c(O)c4c(O)c(c(/C=N/N5CCN(C)CC5)c(O)c4c3C2=O)NC(=O)/C(C)=C\C=C\[C@H](C)[C@H](O)[C@@H](C)[C@@H](O)[C@@H](C)[C@H](OC(C)=O)[C@@H]1C [RIFAMPIN]	0.084 (≈ 0.102 µM)	
O=c1nc(N2CCC(CN3CCCCCC3)CC2)sc2c([N+](=O)[O-])cc(C(F)(F)F)cc12	1.32 (≈ 2.81 µM)	
CN1CCN(CC2CCN(c3nc(=O)c4cc(C(F)(F)F)cc([N+](=O)[O-])c4s3)CC2)CC1	7.84 (≈ 16.6 µM)	
CN(C1CCCCC1)C1CCN(c2nc(=O)c3cc(C(F)(F)F)cc([N+](=O)[O-])c3s2)CC1	0.973 (≈ 2.07 µM)	
NNC(=O)c1ccncc1 [ISONIAZID]	0.037 (≈ 0.27 µM)	
CC1CCCN(CC2CCN(c3nc(=O)c4cc(C(F)(F)F)cc([N+](=O)[O-])c4s3)CC2)C1 (stereo unspecified)	0.241 (≈ 0.512 µM)	
O=c1nc(N2CCC(CN3CCCCC3)CC2)sc2c([N+](=O)[O-])cc(C(F)(F)F)cc12	0.481 (≈ 1.05 µM)	
CC1CCCCN1CC1CCN(c2nc(=O)c3cc(C(F)(F)F)cc([N+](=O)[O-])c3s2)CC1 (stereo unspecified)	1.92 (≈ 4.08 µM)	
O=c1nc(N2CCC(CN3CCCC3)CC2)sc2c([N+](=O)[O-])cc(C(F)(F)F)cc12	3.58 (≈ 8.09 µM)	
CCN(CC)CC1CCN(c2nc(=O)c3cc(C(F)(F)F)cc([N+](=O)[O-])c3s2)CC1	1.82 (≈ 4.11 µM)	
O=c1nc(N2CCC(NC3CCCCC3)CC2)sc2c([N+](=O)[O-])cc(C(F)(F)F)cc12	0.959 (≈ 2.1 µM)	
O=c1nc(N2CCC(CN3CCC(O)CC3)CC2)sc2c([N+](=O)[O-])cc(C(F)(F)F)cc12	1.96 (≈ 4.15 µM)	
CC1CCN(CC2CCN(c3nc(=O)c4cc(C(F)(F)F)cc([N+](=O)[O-])c4s3)CC2)CC1	0.488 (≈ 1.04 µM)	
O=c1nc(N2CCC(CN3CCC4(CC3)OCCO4)CC2)sc2c([N+](=O)[O-])cc(C(F)(F)F)cc12	3.71 (≈ 7.21 µM)	
O=c1nc(N2CCN(CC3CCCCC3)CC2)sc2c([N+](=O)[O-])cc(C(F)(F)F)cc12 [MACOZINONE]	< 0.016	
